In assay [1] the test system is HeLa. Put plainly: Growth inhibition of human HeLa cells after 48 hrs by MTT assay in presence of 10% FBS supplemented DMEM medium. It is filed as functional. The procedure, abridged: (§1)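 Cells seeded at 5 × 10³/well and allowed 24 h to attach, then exposed to compound (DMSO stock) or vehicle for 48 h in 10% FBS DMEM at 37 °C, 5% CO₂. MTT (2 mg/mL in PBS) added for a further 2 h; formazan dissolved in DMSO and read at 570 nm. Inhibition = (1 − At/Ac) × 100. GI₅₀ interpolated from dose-response curves; mean ± SEM of 4–6 experiments; top concentration 40 μM.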
For orientation: Tetrazolium assays rely on reduction of a dye to a coloured formazan, in cell work by metabolically active cells.

Assay [2] concerns BT-483. In words: Growth inhibition of human BT-483 cells at 40 uM after 48 hrs by MTT assay in presence of 10% FBS supplemented DMEM medium. It is filed as functional, cell-based. The method, boiled down:
as §1

The test system of assay [3] is SKHep. Put plainly: Growth inhibition of human SKHep cells at 40 uM after 48 hrs by MTT assay in presence of 10% FBS supplemented DMEM medium. It is filed as functional, cell-based. The method, boiled down: as §1
Assay [4] deals with CE81T. Put plainly: Growth inhibition of human CE81T cells at 40 uM after 48 hrs by MTT assay in presence of 10% FBS supplemented DMEM medium. It is filed as functional, cell-based. The method, boiled down: as §1
Assay [5] relates to HeLa. In words: Growth inhibition of human HeLa cells after 48 hrs by MTT assay in presence of 1 uM CuCl2. It is filed as functional. The procedure, abridged: as §1
Assay [6] relates to HeLa. Put plainly: Growth inhibition of human HeLa cells after 48 hrs by MTT assay in presence of 10 uM CuCl2. The format is functional. The method, boiled down: as §1
Assay [7] deals with HeLa. Put plainly: Growth inhibition of human HeLa cells after 48 hrs by MTT assay in presence of 50 uM CuCl2. It is filed as functional. The procedure, abridged:
as §1

Assay [8] deals with HeLa. Put plainly: Growth inhibition of human HeLa cells after 48 hrs by MTT assay in presence of 50 uM ZnCl2. The format is functional. The method, boiled down: as §1
Assay [9] deals with HeLa. Put plainly: Growth inhibition of human HeLa cells after 48 hrs by MTT assay in presence of 100 uM ZnCl2. The format is functional. The method, boiled down:
as §1

Assay [10] in a line: Growth inhibition of human BT-483 cells after 48 hrs by MTT assay in presence of 10% FBS supplemented DMEM medium. It is filed as functional. The settings on record: BT-483, 48 h. The method, boiled down: as §1
The nature of assay [11]: Growth inhibition of human SKHep cells after 48 hrs by MTT assay in presence of 10% FBS supplemented DMEM medium. The format is functional. The method, boiled down:
as §1

Assay [12] in a line: Growth inhibition of human CE81T cells after 48 hrs by MTT assay in presence of 10% FBS supplemented DMEM medium. It is filed as functional. The procedure, abridged:
as §1

Assay [13] has as its system HeLa. In words: Stimulation of reactive oxygen species in human HeLa cells at 10 uM in presence of 10 uM CuCl2 after 1 hr by dihydroethidium dye based fluorescence assay. The format is functional, cell-based. The procedure, abridged: (§2)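 HeLa cells grown in DMEM with 10% FBS, 2 mM glutamine, penicillin/streptomycin at 37 °C, 5% CO2. Compound given with CuCl2, with or without tempol 1 mM; 0.5% DMSO control, untreated blank. Dihydroethidium 5 µmol/L loaded 30 min, PBS wash, epifluorescence microscopy; four separate cultures, two to six coverslips each.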

In assay [14] the target is T1, MAP kinase p38 (Homo sapiens) (UniProt O15264+Q15759+Q16539+P53778). In words: Activation of p38 phosphorylation in human HeLa cells at 3 uM in presence of 10 uM CuCl2 by Western blot. The settings on record: TDE = time-dependent effect. It is filed as cell-based. The procedure, abridged: (§3)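 HeLa cells grown in DMEM with 10% FBS, 2 mM glutamine and penicillin/streptomycin at 37 °C, 5% CO₂. Treated cells were lysed and the extracts run on Western blot. Membranes were blocked overnight at 4 °C in TBST/5% non-fat milk. Probed with phospho- and total ERK1/2, p38 and JNK antibodies, then anti-mouse or anti-rabbit IgG (1:10,000, 1 h, RT), with ECL detection.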
(In general: In western blotting, separated proteins are transferred to a membrane and probed.)

The test system of assay [15] is HeLa. Put plainly: Activation of ERK phosphorylation in human HeLa cells at 3 uM in presence of 10 uM CuCl2 and tempol after 2 hrs by Western blot. It is filed as cell-based. The method, boiled down: as §3
Assay [16] in a line: Activation of JNK phosphorylation in human HeLa cells at 3 uM in presence of 10 uM CuCl2 and tempol after 2 hrs by Western blot. It is filed as cell-based. The method, boiled down: as §3
Assay [17] has as its target T1, MAP kinase p38 (Homo sapiens). Put plainly: Activation of p38 phosphorylation in human HeLa cells at 3 uM in presence of 10 uM CuCl2 and tempol after 2 hrs by Western blot. It is filed as cell-based. The method, boiled down: as §3
Assay [18] relates to HeLa. In words: Activation of ERK phosphorylation in human HeLa cells at 3 uM after 2 hrs by Western blot. The format is cell-based. The method, boiled down:
as §3

Assay [19] in a line: Activation of JNK phosphorylation in human HeLa cells at 3 uM after 2 hrs by Western blot. It is filed as cell-based. The procedure, abridged:
as §3

Assay [20] has as its target T1, MAP kinase p38 (Homo sapiens). In words: Activation of p38 phosphorylation in human HeLa cells at 3 uM after 2 hrs by Western blot. The format is cell-based. The procedure, abridged: as §3
The subject of assay [21] is HeLa. In words: Activation of ERK phosphorylation in human HeLa cells at 3 uM in presence of 10 uM CuCl2 by Western blot. The format is cell-based. The settings on record: TDE = time-dependent effect. The procedure, abridged: as §3
The nature of assay [22]: Activation of JNK phosphorylation in human HeLa cells at 3 uM in presence of 10 uM CuCl2 by Western blot. It is filed as cell-based. The settings on record: TDE = time-dependent effect. The procedure, abridged:
as §3

Assay [23] relates to HeLa. Put plainly: Induction of apoptosis in human HeLa cells assessed as accumulation at subG1 phase after 24 hrs by flow cytometry. It is filed as functional, cell-based. The procedure, abridged:
(§4)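 HeLa cells exposed 24 h to test agent; controls were 0.5% DMSO and untreated cells. Optional additions were CuCl₂ 10 μM, tempol 1 mM or z-VAD. Cells were fixed in 80% ethanol and held at −20 °C. They were then stained 30 min at room temperature in the dark with PI 0.08 mg/mL, 0.1% Triton X-100 and RNase A 0.2 mg/mL in PBS. Subdiploid (sub-G1) fraction was quantified by flow cytometry as % of all events.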
On the technique in general: Flow cytometry measures light scatter and fluorescence of single cells or particles in a stream.

For assay [24], the system named is HeLa. In words: Induction of apoptosis in human HeLa cells assessed as PARP cleavage at 3 uM after 24 hrs by Western blot. It is filed as functional, cell-based.
Assay [25] relates to HeLa. In words: Induction of apoptosis in human HeLa cells assessed as PARP cleavage at 10 uM after 24 hrs by Western blot. The format is functional, cell-based.
The test system of assay [26] is HeLa. Put plainly: Induction of apoptosis in human HeLa cells assessed as procaspase-3 activation at 3 uM after 24 hrs by Western blot. The format is functional, cell-based.
Assay [27] deals with HeLa. Put plainly: Induction of apoptosis in human HeLa cells assessed as procaspase-3 activation at 10 uM after 24 hrs by Western blot. It is filed as functional, cell-based.
Assay [28] deals with HeLa. In words: Induction of apoptosis in human HeLa cells assessed as procaspase-9 activation at 3 uM after 24 hrs by Western blot. The format is functional, cell-based.
Assay [29] deals with HeLa. Put plainly: Induction of apoptosis in human HeLa cells assessed as procaspase-9 activation at 10 uM after 24 hrs by Western blot. It is filed as functional, cell-based.
Assay [30] deals with HeLa. In words: Induction of apoptosis in human HeLa cells assessed as accumulation at subG1 phase at 3 uM after 24 hrs using propidium iodide staining by flow cytometry. The format is functional. The method, boiled down: as §4
Assay [31] deals with HeLa. In words: Induction of apoptosis in human HeLa cells assessed as accumulation at subG1 phase at 3 uM in presence of 10 uM CuCl2 after 24 hrs using propidium iodide staining by flow cytometry. It is filed as functional. The procedure, abridged:
as §4

Assay [32] has as its system HeLa. Put plainly: Induction of apoptosis in human HeLa cells assessed as accumulation at subG1 phase at 3 uM in presence of 1 mM tempol after 24 hrs using propidium iodide staining by flow cytometry. The format is functional. The method, boiled down: as §4
The subject of assay [33] is HeLa. In words: Stimulation of reactive oxygen species in human HeLa cells at 3 uM in presence of 5 uM CuCl2 after 1 hr by dihydroethidium dye based fluorescence assay. It is filed as functional, cell-based. The procedure, abridged: as §2
Assay [34] concerns HeLa. In words: Activation of ERK phosphorylation in human HeLa cells at 3 uM in presence of 10 uM CuCl2 after 2 hrs by Western blot. The format is cell-based. The method, boiled down: as §3
Assay [35] is described as follows: Activation of JNK phosphorylation in human HeLa cells at 3 uM in presence of 10 uM CuCl2 after 2 hrs by Western blot. The format is cell-based. The procedure, abridged: as §3
Assay [36] concerns the target T1, MAP kinase p38 (Homo sapiens). In words: Activation of p38 phosphorylation in human HeLa cells at 3 uM in presence of 10 uM CuCl2 after 2 hrs by Western blot. The format is cell-based. The procedure, abridged:
as §3

Calls of active or inactive are those of the source. The calls are words filed in the database; no cut-off is given here.

What is called GI50 is the concentration at which growth is held to half of that of the control. As to `Oc1c(CN2CCCCC2)ccc2ccccc12`, the 50% growth inhibitory concentration (GI50) in [1] stood at 25.5 µM; in [5], 30.7 µM; in assay [6] it was 22.8 µM; in [7], 48.8 µM; in [8] it was 34 µM; in [9], 44.5 µM. Besides, the GI50 result in [2], in [3] and in assay [4] was “inactive” each time.

For the compound `CCN(CC)CCCC(C)Nc1ccnc2cc(Cl)ccc12` (stereo not given) [CHLOROQUINE], the concentration for 50% growth inhibition (GI50) was determined as 18.6 µM in assay [1]; 10.2 µM in assay [10]; 9.5 µM in assay [11]; 23.4 µM in [12]; 6.1 µM in assay [5]; 5.3 µM in assay [6]. For the same compound, the results for the concentration for 50% growth inhibition (GI50) in assay [7], in [8] and in [9] were 4.4 µM, 5.6 µM and 2.1 µM, respectively. For the same compound, in [13], the outcome was Active.

In the case of `O=S(=O)(c1ccccc1)N1CCN(Cc2ccc3ccccc3c2O)CC1`, the concentration for 50% growth inhibition (GI50) in [1] was 38.6 µM; in assay [5], 40.1 µM; in assay [6], 28.4 µM; in assay [7], 22.6 µM; in assay [8], 29.7 µM; in [9] it was 20.1 µM. In addition, the GI50 result in assay [2], in [3] and in assay [4] was “inactive” throughout.

For the compound `O=S(=O)(c1ccccc1)N1CCN(Cc2ccc3cccnc3c2O)CC1`, the GI50 in assay [1] came out at 6.8 µM; in assay [10], 10.7 µM; in assay [11] it was 14.6 µM; in [12], 5.6 µM; in [5] it was 2.5 µM; in [6], 0.31 µM. For the same compound, the values for the 50% growth inhibitory concentration (GI50) in assay [7], in [8] and in [9] were 0.27 µM, 7.5 µM and 7.3 µM, respectively. In addition, the Activity result was “tde” in [14]; “tde” in [21]; “tde” in [22]; “Dose-dependent effect” in assay [23]; 7.91% in assay [30]; 29.76% in assay [31]. Besides, the Activity in assay [32] was found to be 5.79%. For the same compound, the outcome in assay [15], in [16], in [17], in [18], in [19] and in [20] was inactive. Besides, the outcome in [24], in [25], in assay [26], in assay [27], in assay [28] and in [29] was Active. The result in [33], in [34], in assay [35] and in [36] was Active.

As for `Oc1c(CN2CCCCC2)ccc2cccnc12`, the concentration for 50% growth inhibition (GI50) in [1] was 14.5 µM; in assay [10] it was 26.9 µM; in [11], 16.6 µM; in [12] it was 16.7 µM; in [5], 3 µM; in [6] it was 0.58 µM. Also, the values for the GI50 in assay [7], in assay [8] and in assay [9] were 0.35 µM, 8.5 µM and 12.9 µM, respectively. Besides, in assay [33], the outcome was Active.

These data come from ChEMBL document CHEMBL1152609, “Synthesis and pharmacological exploitation of clioquinol-derived copper-binding apoptosis inducers triggering reactive oxygen species generation and MAPK pathway activation” (2009).
